In ChEMBL document CHEMBL1124451, “[(1H-imidazol-1-yl)methyl]- and [(3-pyridinyl)methyl]pyrroles as thromboxane synthetase inhibitors” (J Med Chem, 1989):

How the values were obtained:
[1] = biological target: T1, Thromboxane-A synthase (Homo sapiens) (UniProt P24557); assay: Relative potency of thromboxane A2 synthetase as reduced ADP-induced aggregation of human platelet rich plasma compared to dazoxiben; format: functional, cell-free
T1 sequence (whole entry): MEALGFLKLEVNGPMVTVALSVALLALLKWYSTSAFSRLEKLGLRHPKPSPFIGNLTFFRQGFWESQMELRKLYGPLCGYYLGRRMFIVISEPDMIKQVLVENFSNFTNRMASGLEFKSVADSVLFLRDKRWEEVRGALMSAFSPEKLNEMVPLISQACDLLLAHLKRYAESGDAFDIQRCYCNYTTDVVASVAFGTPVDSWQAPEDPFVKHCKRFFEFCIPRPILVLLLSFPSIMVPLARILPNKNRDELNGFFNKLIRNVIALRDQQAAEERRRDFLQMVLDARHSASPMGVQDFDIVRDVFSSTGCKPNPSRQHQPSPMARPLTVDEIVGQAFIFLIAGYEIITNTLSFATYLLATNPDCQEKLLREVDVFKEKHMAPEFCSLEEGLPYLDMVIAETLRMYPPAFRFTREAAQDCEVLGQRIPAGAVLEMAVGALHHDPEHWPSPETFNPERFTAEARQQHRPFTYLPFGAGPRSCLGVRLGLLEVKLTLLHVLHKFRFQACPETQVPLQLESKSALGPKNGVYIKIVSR

[2] = organism: Homo sapiens; assay: Relative potency to inhibit ADP-induced aggregation of human platelet rich plasma compared to that of dazoxiben, in vitro using pig aortal microsomes.; format: functional; conditions: Aorta
[3] = organism: Homo sapiens; assay: In vitro inhibition of ADP-induced aggregation of human platelet rich plasma in the presence of pig aortal microsomes.; format: functional; conditions: Aorta
Method in brief: (§1)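 Human citrated blood (0.38% citrate final), PRP by centrifugation at 200g, room temperature. Drug added to 1.0 mL PRP, 2 min at 37 °C with stirring (500 rpm), then pig aortal microsomes 3 min; microsome amount set by the dazoxiben standard. Aggregation induced by 5 μM ADP (final), read turbidimetrically.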

[4] = organism: Homo sapiens; assay: Relative potency to inhibit ADP-induced aggregation of human platelet rich plasma compared to that of dazoxiben, in vitro using pig aortal microsomes; format: functional; conditions: Aorta
[5] = organism: Homo sapiens; assay: In vitro inhibition of ADP-induced aggregation of human platelet rich plasma in the presence of pig aortal microsomes; format: functional; conditions: Aorta; method in brief: as §1
[6] = test system: Mus musculus; assay: Activity at 20 mg/kg given intravenously against mortality in a pulmonary thromboembolism model in mice (10 animals) at -3h; format: functional; conditions: route intravenous
Method in brief: (§2)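 Male Swiss-Webster mice (22-26 g); test material given iv in 0.2 mL CMC before challenge (mostly at -3 h, one group at -1 h). At hour 0, collagen extract plus epinephrine hydrochloride given iv in 0.2 mL 0.9% saline via tail vein. The collagen amount was set per lot as the minimum giving 90-100% mortality in CMC-vehicle controls. Readout: % surviving at 24 h.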

[7] = test system: Mus musculus; assay: Activity at 10 mg/kg given intravenously against mortality in a pulmonary thromboembolism model in mice (10 animals) at -3h; format: functional; conditions: route intravenous; method in brief: as §2
[8] = test system: Mus musculus; assay: Activity at 10 mg/kg […] against mortality in a pulmonary thromboembolism model in mice (10 animals) at -18h following oral administration; format: functional
Method in brief: (§3)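 Male Swiss-Webster mice (22-26 g), 10 per group (one group of 9); test material given po in 0.2 mL CMC at -1, -3, -5 or -18 h before challenge. At hour 0, collagen extract plus epinephrine hydrochloride given iv via tail vein in 0.9% saline. The collagen amount was titrated per lot to 90-100% mortality in vehicle controls. Readout: % surviving at 24 h.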

[9] = test system: Mus musculus; assay: Activity at 10 mg/kg […] against mortality in a pulmonary thromboembolism model in mice (10 animals) at -5h following oral administration; format: functional; method in brief: as §3
[10] = test system: Mus musculus; assay: Activity at 10 mg/kg […] against mortality in a pulmonary thromboembolism model in mice (9 animals) at -3h following oral administration; format: functional; method in brief: as §3
[11] = test system: Mus musculus; assay: Activity at 10 mg/kg […] against mortality in a pulmonary thromboembolism model in mice (10 animals) at -7h following oral administration; format: functional
[12] = test system: Mus musculus; assay: Activity at 10 mg/kg […] against mortality in a pulmonary thromboembolism model in mice (10 animals) at -1h following oral administration; format: functional; method in brief: as §3
[13] = organism: Homo sapiens; assay: In vitro inhibition of ADP-induced aggregation of human platelet rich plasma in the presence of pig aortal microsomes, at 5*10e-6 M compound concentration.

IC50 [3] [µM]	Structure (SMILES)	Relative potency [1]	Relative potency [2]	further results
–	C/C(=C/c1ccc(Cc2cccnc2)n1-c1ccccc1)C(=O)O	0.08	–	–
57	CCOC(=O)/C(C)=C\c1ccc(Cc2cccnc2)n1CC(C)(C)C	–	0.03	–
–	CCOC(=O)/C(C)=C\c1ccc(Cn2ccnc2)n1C	–	–	Relative potency [4]: 0.08; IC50 [5]: 26 µM
20	C/C(=C\c1ccc(Cn2ccnc2)[nH]1)C(=O)OCc1ccccc1	–	0.11	–
–	CCn1c(/C=C(/C)C(=O)O)ccc1Cc1cccnc1	45	–	survival at 20 mg/kg [6]: 10%; survival at 10 mg/kg [7]: 10%
180	CCOC(=O)/C(C)=C\c1ccc(Cc2cccnc2)n1-c1ccccc1	–	0.01	–
14	CCOC(=O)/C(C)=C\c1ccc(Cc2cccnc2)n1CC	–	0.14	–
–	C/C(=C/c1ccc(Cc2cccnc2)n1C)C(=O)O	46	–	survival at 20 mg/kg [6]: 30%; survival at 10 mg/kg [7]: 0%
–	CCOC(=O)/C(C)=C\c1ccc(Cc2cccnc2)n1C	–	–	inhibition [13]: 49%
1.8	CCOC(=O)/C=C/c1cc(Cn2ccnc2)n(C)c1	–	1.2	–
–	C/C(=C\c1ccc(Cn2ccnc2)[nH]1)C(=O)O	0.24	–	–
8.9	CCOC(=O)/C=C\c1ccc(Cn2ccnc2)n1C	–	0.25	–

Structure (SMILES)	IC50 [3] [µM]	Relative potency [1]	Relative potency [2]	further results
Cc1c(Cn2ccnc2)c2ccccc2n1CCC(=O)O [DAZMEGREL]	1.9	–	1	survival at 10 mg/kg [8]: 10%; survival at 10 mg/kg [9]: 20%; survival at 10 mg/kg [10]: 11%; survival at 10 mg/kg [11]: 0%; survival at 10 mg/kg [12]: 20%
